Assay outcomes from PubChem BioAssay.
The list is not random: actives were taken first. Their share in the collection is about 2.7%.
OX1R antag-1 – OX1R (HCRTR1) antagonists, primary screen, fluorescence, CHO/OX1R cells, Fluo-8 calcium, orexin A; Fluo-8 calcium fluorescence; inhibition, % at 5 µM; hit rate 0.43% among 330,000; AID 434989, 2010;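 active = inhibition above its plate's threshold, mean inhibition of all tested compounds on the plate plus 3 SD, cut at about 37% in these data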
OXTR ag – human OXTR agonists, primary screen, fluorescence, CHO-OTR cells, Fluo-8 calcium. AID 2435, 2010. hit rate 0.32% among 320,000. Fluo-8 calcium fluorescence; normalized: DMSO 0%, oxytocin 100%. activation, % at 3 µM;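 active = activation above the mean of all tested compounds plus 3 SD, cutoff set per screening run, cut at about 20% in these data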;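 also: peak over basal fluorescence ratio from a 100 s FLIPR kinetic read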
Target sequence (P30559 whole entry, looked up): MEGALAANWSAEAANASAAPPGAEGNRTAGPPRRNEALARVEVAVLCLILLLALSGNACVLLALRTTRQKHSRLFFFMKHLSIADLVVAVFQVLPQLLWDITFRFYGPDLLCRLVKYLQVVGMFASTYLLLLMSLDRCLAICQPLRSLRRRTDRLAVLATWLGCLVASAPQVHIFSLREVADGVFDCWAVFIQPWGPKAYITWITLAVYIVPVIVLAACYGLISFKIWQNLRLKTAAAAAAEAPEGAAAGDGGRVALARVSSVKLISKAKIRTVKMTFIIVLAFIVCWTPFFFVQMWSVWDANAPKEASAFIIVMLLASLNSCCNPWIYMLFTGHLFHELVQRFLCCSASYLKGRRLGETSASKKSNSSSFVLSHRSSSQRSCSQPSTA
OX1R antag-2 – antagonists of human orexin 1 receptor (OX1R) | hit rate 1.8% among 330,000 | OX1R-expressing cells, FRET antagonist read-out | Orexin/Hypocretin receptor type 1 (Homo sapiens), O43613 | inhibition, % at 6.6 µM; in the data active = inhibition mostly above about 38%, no sharp cut-off; inactive = mostly below about 40%
OXTR potentiate – human OXTR potentiators, primary screen, fluorescence, CHO-OTR cells, Fluo-8 calcium | Oxytocin receptor (Homo sapiens), P30559 | Fluo-8 calcium fluorescence, potentiator mode; 0% = oxytocin EC15, 100% = EC100 | activation, % at 3 µM | hit rate 0.061% among 320,000;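 active = activation above that plate's cutoff, the mean activation of tested compounds plus 3 SD, cut at about 6.6% in these data, passing the limit was not always enough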
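Dosing: Single dose, 3.0 µM nominal final compound concentration | Material: Human OTR in CHO cells | Technique: Kinetic Fluo-8 calcium fluorescence | Benchmarks: EC15 oxytocin alone as 0%, 75 nM oxytocin as 100% | Probe or stimulus: Oxytocin at about EC15, sub-maximal agonist stimulus | Incubation: Compound 6 min at room temperature before oxytocin, 100 s read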
V1aR counter – agonists of human V1a receptor, primary screen, counter-screen for OXTR agonist project, fluorescence, CHO-V1R cells | Fluo-8 calcium fluorescence, agonist mode; 0% DMSO, 100% 3 nM vasopressin | Vasopressin V1a receptor (Homo sapiens), P37288 | hit rate 0.25% among 320,000 | activation, % at 3 µM;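 active = activation above the mean activation of all tested compounds plus 3 SD, per screening run, cut at about 20% in these data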;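 also: signal is peak over basal fluorescence ratio across a 100 second FLIPR read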
CHO parental Ca – ATP-evoked calcium signal inhibitors, parental CHO, primary screen, counter-screen for OX1R antagonist project, cell-based, fluorescence, Fluo-8 calcium dye; parental CHO-K1, ATP-induced calcium, Fluo-8 fluorescence; inhibition, % at 5.6 µM; hit rate 0.63% among 330,000;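 active = inhibition above that plate's mean sample inhibition plus 3 SD, cut at about 26% in these data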
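Test system: parental CHO cells; detection: calcium-sensitive Fluo-8 fluorescence; evaluation: percent inhibition of calcium signal; also added: ATP as calcium-mobilizing challenge; repeats: one well per compound; control set: ATP-challenged DMSO wells low, unchallenged DMSO wells high; compound: single nominal dose of 5.6 µM per compound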
Large screens that a line does not name were inactive.

COc1cc(CC(NC(C)=O)C(=O)NC2CCN(C(=O)Nc3ccccc3C)CC2)cc(OC)c1 (centres undefined)	none
COc1ccc(C(=O)C[n+]2cccc3cc(OC)ccc32)cc1	none
Cc1ccccc1C(=O)N1CCC(C(=O)Nc2cc(C(F)(F)F)ccc2N2CCCC2)CC1	none
CC(C)c1c(C(=O)N/N=C/c2ccoc2)nnn1-c1nonc1N	none
COc1ccc(Cl)cc1NC(=O)CSc1nc(C)cc(C)n1	none
COC(=O)c1cn(C(=O)/C=C/c2ccc(OC)c(OC)c2)c2ccccc12	none
CC(C)C(NS(=O)(=O)c1ccccc1)C(=O)NC1CCCC1 (centres undefined)	none
C/C(=N\NC(=O)c1ccncc1)c1cc2ccccc2oc1=O	none
Cc1cccc(NC(=S)NCC(c2cccnc2)N(C)C)c1C (centres undefined)	none
Cc1ccc(C(=O)NCC2CCCN2S(=O)(=O)c2cccs2)cc1C (centres undefined)	OX1R antag-2 34
CCOC(=O)C1CCN(C(=O)c2ccc(OCC(=O)Nc3cccc(C(F)(F)F)c3)c(OC)c2)CC1	OX1R antag-1 44.6, CHO parental Ca 44.6
CCn1c(=O)c(C(=O)NNC(=O)c2ccccc2Cl)c(O)c2ccccc21	OXTR ag 22.1, V1aR counter 40.8
CCOc1ccc2nc(NC(=O)c3ccc(C)o3)sc2c1	OX1R antag-2 38
Cc1ccc(C(=O)CSc2nc3ccccc3c(=O)[nH]2)cc1C	OX1R antag-2 48.4
Cc1c(C(=O)Nc2ccccn2)oc2ccccc12	OX1R antag-2 52
CN(C)S(=O)(=O)c1ccc(C(=O)Nc2cc3c(cc2C(=O)O)OCCCO3)cc1	none
Cc1cccc(-n2c(SCC(=O)NCc3ccc4c(c3)OCO4)nc3ccccc3c2=O)c1	OX1R antag-2 40
O=C(NCCN1CCN(Cc2ccc([N+](=O)[O-])cc2)CC1)C(=O)Nc1ccccc1	none
Nc1nc(-c2ccc(Cl)cc2)cc(C(F)(F)F)n1	CHO parental Ca 39.2
O=C(N=Nc1c(O)[nH]c2ccccc12)c1cc(-c2cccs2)[nH]n1	OX1R antag-2 66.0
O=[N+]([O-])c1ccc(S(=O)(=O)N2CCN(C3CCN(Cc4ccccc4)CC3)CC2)cc1	OX1R antag-2 63
CC(C)COc1cccc(C(=O)Nc2ccc(N3CCOCC3)cc2N2CCOCC2)c1	none
CCCCn1c(C23CC4CC(CC(C4)C2)C3)n[nH]c1=S	none
COC(=O)C1CCCCN1C(=O)c1cc(COc2cccc3cnccc23)on1 (centres undefined)	CHO parental Ca 53.8
CCCN1C(=O)/C(=C/c2cc(C)n(C)c2C)SC1=Nc1ccc(OCC)cc1	none
Cc1csc(=O)n1CC(=O)OCc1nnc(-c2ccc([N+](=O)[O-])cc2)o1	OX1R antag-2 36.6
O=C(Nc1ccccc1Cc1ccccc1)c1ccccc1NS(=O)(=O)c1ccc(Cl)s1	OX1R antag-2 77.3
CCOCC(O)CNc1ccccc1 (centres undefined)	none
Cc1nn(CC(=O)NC2CCC(C)CC2)c(=O)c(C#N)c1C (centres undefined)	OX1R antag-2 44.2
CC1CCN(C(=O)C(NS(=O)(=O)c2cccc3nsnc23)c2ccccc2)CC1 (centres undefined)	none
O=C(Nc1ccc(Br)c(C(F)(F)F)c1)c1ccc(C(F)(F)F)cc1	OX1R antag-1 60.2, OX1R antag-2 61.5, CHO parental Ca 39.9
CCOc1cccc2sc(N(CCCN(C)C)C(=O)c3ccc(S(=O)(=O)N4CCc5ccccc5C4)cc3)nc12	OXTR ag 25.1, V1aR counter 35.2
Cc1cc(=O)oc2cc(OC(=O)c3ccccc3)ccc12	none
O=[N+]([O-])c1c(N2CCN(CCO)CC2)nc2ccccn12	OX1R antag-2 70.2
O=C(N/N=C/c1ccc([N+](=O)[O-])o1)C(O)c1ccccc1 (centres undefined)	OX1R antag-2 36
CCCSc1nc(C)cc(C)c1S(C)(=O)=O	none
